Experimental data gathered from unrelated publications.
Compare with care: the assays were run in different laboratories.
RPS6KA5: Ribosomal protein S6 kinase alpha-5 (RPS6KA5, Homo sapiens, UniProt O75582)
RPS6KA5 N-terminal kinase domain: Ribosomal protein S6 kinase alpha-5, N-terminal kinase domain (RPS6KA5, Homo sapiens, UniProt O75582)
RPS6KA5 C-terminal kinase domain: Ribosomal protein S6 kinase alpha-5, C-terminal kinase domain (RPS6KA5, Homo sapiens, UniProt O75582)

O=C1Nc2ccc(Cl)cc2C1=Cc1cc(Cl)c(O)c(Cl)c1
remaining signal (RPS6KA5; cell-free assay; 0.5 µM): 86.1%

CCC(=N\O)/C(C)=C/c1ccc(F)cc1
remaining binding (RPS6KA5 N-terminal kinase domain; cell-free assay, competition with immobilised ligand; 1 µM): 100%

Cc1ccc(Nc2nccc(N(C)c3ccc4c(C)n(C)nc4c3)n2)cc1S(N)(=O)=O
inhibition (RPS6KA5; enzyme activity, inhibitor; 10 µM): 36%

C[C@@H]1CCN(c2nccc(-c3cnn4ncccc34)n2)C1
remaining binding (RPS6KA5 C-terminal kinase domain; binding, competition with immobilised ligand; 1 µM): 100%

CCN(CC)CCNC(=O)c1c(C)[nH]c(/C=C2\C(=O)Nc3ccc(F)cc32)c1C
remaining signal (RPS6KA5; cell-free assay; 0.5 µM): 60.1%

CC1CCCN1c1nccc(-c2cnn3ncccc23)n1 (stereo not drawn)
remaining binding (RPS6KA5 C-terminal kinase domain; binding, competition with immobilised ligand; 1 µM): 100%

CC1=C(C#N)C(c2ccc3c(c2)c(NC(=O)c2ccccc2C)nn3C)C(C#N)=C(C)N1
remaining binding (RPS6KA5 N-terminal kinase domain; cell-free assay, competition with immobilised ligand; 1 µM): 91%

CN(c1ncccc1CNc1nc(Nc2ccc3c(c2)CC(=O)N3)ncc1C(F)(F)F)S(C)(=O)=O
inhibition (RPS6KA5; enzyme activity, inhibitor; 1 µM): 31.9%

Cc1cc(NC(=O)c2cccc3cc(-c4cccc5[nH]nc(N)c45)ccc23)ccc1F
activity vs control (RPS6KA5; enzyme activity, inhibitor; 0.1 µM): 94%

COc1ccc2cc(OCC3(C(=O)O)CN(C(=O)c4ccc(F)cc4)C3)ccc2c1
remaining binding (RPS6KA5 N-terminal kinase domain; cell-free assay, competition with immobilised ligand; 1 µM): 100%

FC(F)c1nc2ccccc2n1-c1nc(N2CCOCC2)nc(N2CCOCC2)n1
remaining activity (RPS6KA5; enzyme activity, inhibitor; 10 µM): 89%

C[C@@H]1CCN(C(=O)CC#N)C[C@@H]1N(C)c1ncnc2[nH]ccc12
remaining signal (RPS6KA5; cell-free assay, inhibitor; 0.5 µM): 94.8%

CC(C)(O)[C@H]1CC[C@H](Nc2ccc3ncc(-c4cccc(C(F)(F)F)c4)n3n2)CC1
remaining activity (RPS6KA5; enzyme activity, inhibitor; 1 µM): 98.9%

CN(C)c1ncc(F)c(-c2cnn3ncccc23)n1
remaining binding (RPS6KA5 C-terminal kinase domain; binding, competition with immobilised ligand; 1 µM): 89%

CNC(=O)c1cc(Oc2ccc(NC(=O)Nc3ccc(Cl)c(C(F)(F)F)c3)cc2)ccn1
inhibition (RPS6KA5; enzyme activity, inhibitor; 10 µM): 8%

O=C(NC[C@@H]1[C@H]2CN(C(=O)OCc3cc(C(F)(F)F)cc(C(F)(F)F)c3)C[C@@H]12)c1ccc2[nH]nnc2c1
remaining binding (RPS6KA5 N-terminal kinase domain; cell-free assay, competition with immobilised ligand; 1 µM): 100%

Nc1ncnc2occ(-c3ccc(NC(=O)Nc4cc(C(F)(F)F)ccc4F)cc3)c12
remaining signal (RPS6KA5 N-terminal kinase domain; cell-free assay, inhibitor; 20 µM): 2.2%

CCCOc1ccc(OC)c(F)c1C(=O)c1ccc(C(=O)N[C@@H]2CNC[C@H]2NC(=O)c2ccc3[nH]ncc3c2)cc1
remaining activity (RPS6KA5; enzyme activity, inhibitor; 10 µM): 2%

CC(C)(C)c1nc(-c2cccc(NS(=O)(=O)c3c(F)cccc3F)c2F)c(-c2ccnc(N)n2)s1
remaining activity (RPS6KA5; enzyme activity, inhibitor, radiometric; 1 µM): 97%

CCS(=O)(=O)c1cc2cc(C[C@](O)(CC(C)(C)c3ccc(F)cc3C(N)=O)C(F)(F)F)[nH]c2cn1
remaining binding (RPS6KA5 C-terminal kinase domain; cell-free assay, competition with immobilised ligand; 1 µM): 100%

N#CCCc1ccc2c(c1)-c1[nH]c3ccc([N+](=O)[O-])cc3c1CC(=O)N2
remaining signal (RPS6KA5; cell-free assay; 0.5 µM): 94.2%

N[C@H]1CCN(c2nccc(-c3cnn4ncccc34)n2)C1
remaining binding (RPS6KA5 C-terminal kinase domain; binding, competition with immobilised ligand; 1 µM): 100%

COc1cc(-c2cn(C3CCc4c(F)cccc4N(CC(F)(F)F)C3=O)nn2)ccc1-n1cnc(C)c1 (stereo not drawn)
remaining binding (RPS6KA5 N-terminal kinase domain; cell-free assay, competition with immobilised ligand; 1 µM): 100%

CN(c1nccc(-c2cnn3ncccc23)n1)C1CC1
remaining binding (RPS6KA5 N-terminal kinase domain; binding, competition with immobilised ligand; 1 µM): 100%

Nc1nc(NC2CCCCC2)sc1C(=O)c1ccccc1
remaining activity (RPS6KA5; enzyme activity, inhibitor; 10 µM): 122%

O=C(Nc1cnn(-c2csc(C(=O)NC3COC3)c2)c1)Nc1ccccc1Cl
remaining activity (RPS6KA5; enzyme activity, inhibitor; 5 µM): 89.5%

COc1cc(Nc2cnc(C#N)c(O[C@H](C)CN(C)C)n2)ncc1-c1cnn(C)c1
remaining activity (RPS6KA5; enzyme activity, inhibitor, radiometric; 1 µM): 86%

Cc1ccc(C(=O)Nc2ccc(CN3CCN(C)CC3)c(C(F)(F)F)c2)cc1C#Cc1cnc2cccnn12
activity vs control (RPS6KA5; enzyme activity, inhibitor; 23.5 nM): 96%

COc1cc2ncnc(Nc3ccc(Oc4ccccc4)cc3C)c2cc1OC
inhibition (RPS6KA5; enzyme activity, inhibitor; 1 µM): 2%

Oc1cccc(-c2nc(N3CCOCC3)c3oc4ncccc4c3n2)c1
remaining signal (RPS6KA5; cell-free assay; 0.5 µM): 86.5%

Cc1nc(C2CCN(C(=O)c3ccc(OC(F)(F)F)cc3N)CC2)c2ncc(N3CCN(C)CC3)cc2n1
remaining binding (RPS6KA5 N-terminal kinase domain; cell-free assay, competition with immobilised ligand; 1 µM): 100%

CCCS(=O)(=O)Nc1ccc(F)c(C(=O)c2c[nH]c3ncc(-c4ccc(Cl)cc4)cc23)c1F
inhibition (RPS6KA5; enzyme activity, inhibitor; 1 µM): < 10%

CNCc1ccc(-c2cc(-c3nc(-c4ccc(S(=O)(=O)C(C)C)cc4)cnc3N)on2)cc1
inhibition (RPS6KA5; enzyme activity, inhibitor; 0.4 µM): 0%

Oc1cccc(-c2nc(N3CCOCC3)c3oc4ncccc4c3n2)c1
remaining activity (RPS6KA5; enzyme activity, inhibitor; 10 µM): 105%

CNC(=O)c1ccc(Nc2ncc(C(F)(F)F)c(NCc3nccnc3N(C)S(C)(=O)=O)n2)cc1
remaining binding (RPS6KA5 N-terminal kinase domain; cell-free assay, competition with immobilised ligand; 0.1 µM): 81%

COc1cc(Cl)c(C(=O)N[C@@H](CN[C@H]2CC[C@@H](N)CC2)Cc2ccc(C#N)cc2)cc1-c1ccc(CN[C@H](C)c2ccc(C)cc2)o1
remaining activity (RPS6KA5; enzyme activity, inhibitor; 1 µM): 85%
